# From PubChem
# Scp1 inh: inhibitors of human Scp-1 phosphatase | inhibition, % at 20 µM | AID 493091 | Recombinant Scp1, phosphopeptide, malachite green phosphate absorbance | actives 0.88% (n = 340,000) | Q9GZU7;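 active = inhibition above about 50% at 20 µM, limit read from the data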
# Target sequence (Q9GZU7 76-261 limits assumed): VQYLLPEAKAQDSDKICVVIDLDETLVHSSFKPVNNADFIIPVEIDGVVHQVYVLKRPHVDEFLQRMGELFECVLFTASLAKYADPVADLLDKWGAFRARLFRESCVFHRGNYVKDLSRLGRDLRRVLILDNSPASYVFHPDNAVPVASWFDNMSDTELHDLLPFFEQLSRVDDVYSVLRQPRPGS
#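 Test system – truncated SCP-1 phosphatase (76-261aa) · Reagent – Phosphorylated 17-residue peptide substrate · Incubation – 45 min room-temperature reaction, 5 min colour, 30 min stabiliser · Detection – colorimetric phosphate reagent with accelerator and stabiliser, absorbance at 630 nm · Measure – % inhibition at 20 µM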
# STEP block: inhibitors of human striatal-enriched phosphatase STEP; P54829; recombinant STEP, OMFP fluorogenic substrate, fluorescence; inhibition, % at 20 µM; actives 0.25% (n = 360,000); AID 588621;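 active = inhibition at 20 µM, scaled per plate between control wells, above about 37%, limit read from the data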
#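 System: isolated STEP enzyme; schedule: 20 min enzyme reaction at room temperature, protected from light; medium: Bis-Tris buffer pH 6.0, 2.5 mM DTT, 0.005% Tween 20; signal: fluorescence, 480/540 nm; dosing: single compound dose of 20 µM, 1% DMSO final; also added: OMFP substrate, 25 µM final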
# LMPTP inh: LMPTP (human) inhibition; actives 0.22% (n = 360,000); recombinant LMPTP-A, OMFP fluorogenic substrate, fluorescence intensity; inhibition, % at 20 µM; P24666;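 active = compounds that cut the enzyme signal by at least half of the control window in the single-dose screen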
#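 Assay system: LMPTP-A enzyme. Input: 0.625 nM LMPTP-A final. Probe or stimulus: 400 µM OMFP. Compound dosing: single 20 µM dose. Schedule: 50 min dark incubation at room temperature. Detection: fluorescence intensity of OMFP turnover product. Read-out: percent inhibition versus substrate-only and uninhibited controls. Benchmarks: no-enzyme low control, uninhibited high control.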
# DNMT1 block: blocks human DNA methyltransferase DNMT1; P26358; DNMT1 molecular beacon, Hinp1I cleavage, fluorescence; inhibition (reported as % activation of signal), % at 10 µM; actives 0.83% (n = 360,000); AID 588458; in the data active = inhibition above about 50%
# SUMO1-SIM PPI: alters human SUMO1 binding to SIM partners. SUMO1 binding to a labelled peptide, TR-FRET, 1 h. AID 602429. P63165. inhibition, % at 20 µM. actives 0.33% (n = 360,000); in the data active = inhibition above about 37%
# Target sequence (P63165 whole entry, looked up): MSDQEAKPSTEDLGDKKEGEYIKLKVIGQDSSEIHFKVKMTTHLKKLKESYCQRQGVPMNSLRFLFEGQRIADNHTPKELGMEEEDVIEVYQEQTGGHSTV
# Casp6 inh: inhibitors of human caspase-6 | P55212 | purified caspase-6, Z-VEID-R110 cleavage fluorescence | inhibition, % at 12.5 µM | actives 0.53% (n = 350,000) | AID 686996;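 active = mean inhibition across replicates at least about 35%, with every replicate also reaching that limit, limit read from the data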
# Target sequence (P55212 24-179 limits assumed): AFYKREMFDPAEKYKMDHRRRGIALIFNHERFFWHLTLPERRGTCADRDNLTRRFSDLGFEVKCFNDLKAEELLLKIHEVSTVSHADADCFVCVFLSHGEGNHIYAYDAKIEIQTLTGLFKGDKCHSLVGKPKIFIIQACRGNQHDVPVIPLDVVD
# Target sequence (P55212 194-293 limits assumed): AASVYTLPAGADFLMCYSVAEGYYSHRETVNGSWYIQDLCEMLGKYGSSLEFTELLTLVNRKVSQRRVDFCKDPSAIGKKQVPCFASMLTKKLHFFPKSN
# STEP inh conf: confirmation of human STEP phosphatase inhibitors; shares compounds with STEP block; actives 32% (n = 520); recombinant STEP, OMFP fluorogenic substrate, fluorescence; inhibition, % at 20 µM; call rule not given here
# CASP1 counter: blocks human caspase-1 in a selectivity counter-screen | 100 tested, under 10 active | purified caspase-1, Z-YVAD-R110 cleavage fluorescence | shares compounds with Casp6 inh | activity change, negative = inhibition, % at 35 µM | AID 743289;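 active = compounds lowering fluorescence whose fitted half-maximal concentration is no more than twice their top tested dose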
# Hits are given with their value; – = inactive; · = not tested or not shown. A selection: hits, their analogues and other compounds. The true share with any hit is near 1.7%.
SMILES,Scp1 inh,STEP block,LMPTP inh,DNMT1 block,SUMO1-SIM PPI,Casp6 inh,STEP inh conf,CASP1 counter
COc1ccccc1NC(=O)COC(=O)c1ccc([N+](=O)[O-])s1,–,–,–,–,–,86.9,·,–
O=C(Cc1cccs1)Nc1ccc(Cl)cc1,–,–,–,–,–,·,·,·
O=C(O)CCc1ccc(-c2ccc(Br)cc2)n1CC(=O)O,–,–,–,–,–,47.0,·,–
COc1cc(/C=C/C(=O)OCC(=O)NCc2ccco2)ccc1OC(F)F,–,–,–,–,–,–,·,·
O=C(CSc1nc2ccccc2c(=O)[nH]1)Nc1ccccc1N1CCOCC1,–,–,–,–,–,–,·,·
CCOC(=O)[C@H](Cc1c[nH]c2ccccc12)NC(=O)CN=[N+]=[N-],·,·,·,·,·,38.1,·,–
O=C(O)c1ccc(NC(=S)Nc2ccccc2)cc1,–,107.3,–,–,–,–,–,·
CCCCNC(=O)c1nc(C2CCNCC2)oc1-c1cccc(C(F)(F)F)c1,·,·,60.0,·,–,92.3,·,–
CSc1cc(/C=N/O)c(SC)s1,–,–,–,–,–,·,·,·
COc1cc(C)c2c(c1C=O)Oc1c(c(C)c(O)c3c1C(O)OC3=O)OC2=O (stereo not given),–,–,–,–,77.9,78.0,·,–
COc1cc2cccc(OC)c(=O)c2c(O)c1OC,–,–,–,–,–,–,·,·
CN1CCN(c2ccc(-c3cc(NC=O)c4ncc(-c5ccccc5)n4c3)cc2)CC1,·,–,–,–,–,–,·,·
O=C1CN(C(=O)COC(=O)c2ccc([N+](=O)[O-])s2)c2ccccc2N1,–,–,–,–,–,·,·,–
N#Cc1ccccc1OCC(=O)NC1CCCCCC1,·,–,–,–,–,–,·,·
CC1=NN(c2ccc(C(F)(F)F)cn2)C(=O)C1,–,–,–,–,–,–,·,·
O=C1[C@@H]2[C@@H]3C[C@@H]([C@H]4ON=C(c5ccc(Cl)cc5)[C@@H]34)[C@@H]2C(=O)N1c1ccc2c(c1)OCO2,–,46.5,–,–,–,–,–,·
CC(C)NC(=O)N(C)C[C@H]1OCCCC[C@@H](C)Oc2ccc(NC(=O)c3ccccc3)cc2C(=O)N([C@H](C)CO)C[C@H]1C,·,·,·,·,·,–,·,·
COc1ccc(S(=O)(=O)Nc2cc(Sc3ncn[nH]3)c(O)c3ccccc23)cc1,·,·,·,·,·,·,·,–
O=C(Nn1cnnc1)c1ccc(Br)s1,–,118.2,–,–,–,–,–,·
Cc1cc(/C=C2\SC(=S)NC2=O)c(C)n1-c1ccccc1,–,–,–,–,–,–,·,·
CCCCCCCC[n+]1cccc(C(=O)N(CC)CC)c1,–,–,–,–,–,–,·,·
COc1ccc(C(=O)CN2CCN(CCN3C(=O)c4cccc5cccc(c45)C3=O)CC2)cc1,–,–,–,–,–,–,·,·
CCN1CCN(C(=S)c2ccc(Br)cc2)CC1,–,87.5,–,–,–,–,44.8,·
COc1ccc(OC)c(Nc2cc3ccccc3c(=O)[nH]2)c1,–,–,–,–,–,99.0,·,–
Nc1c(C(=O)N/N=C/c2ccc([N+](=O)[O-])cc2)cnn1-c1ccccc1,–,51.7,–,–,–,–,–,·
SMILES,Scp1 inh,STEP block,LMPTP inh,DNMT1 block,SUMO1-SIM PPI,Casp6 inh,STEP inh conf,CASP1 counter
COc1cc(-c2ccc(Nc3ccccc3C(=O)O)c(OC)c2)ccc1Nc1ccccc1C(=O)O,70.5,–,–,108.5,60.8,39.5,·,–
N#CCCN(Cc1cccs1)C(=O)c1ccc(Cl)cc1,–,–,–,–,–,–,·,·
S=C(c1cn(CCOc2ccccc2)c2ccccc12)N1CCCC1,–,96.6,–,–,–,·,63.2,·
Cc1ccc(C(=O)N/C(=C\c2ccccc2)C(=O)OCc2ccccc2)cc1,–,60.1,–,–,–,·,–,·
CCOC(=O)c1ccc(NC(=O)COc2cc3oc(=O)c(CC(C)O)c(C)c3cc2Cl)cc1 (stereo not given),–,–,–,–,–,–,·,·
Clc1ccc2c(N/N=C/c3cccnc3)ccnc2c1,–,–,–,–,–,–,·,·
O=C(O)COc1ccc2nsnc2c1Cl,–,–,–,–,–,·,·,·
CSc1ccc(CNC(=O)C2CCC(=O)N(CC3CCCCC3)C2)cc1 (stereo not given),·,–,–,–,–,–,·,·
O=C1CCCN1CCCNC(=S)Nc1ccc(F)cc1,–,42.7,–,–,–,–,–,·
O=C1Cc2ccccc2C(=O)N1,·,·,–,·,–,99.3,·,–
CN1CCN(C(=S)C(=O)Nc2ccccc2)CC1,–,40.6,–,–,–,–,–,·
Cc1ccc(C)c(NC(=O)CCC(=O)N/N=C/c2cc([N+](=O)[O-])ccc2O)c1,–,–,–,–,–,–,·,·
O=C(CN1C(=O)NC(c2ccccc2)(c2ccccc2)C1=O)Nc1ccc(N2CCOCC2)cc1,–,–,–,–,–,–,·,·
CCOc1ccc2nc3cc(NCc4ccc(OC)cc4)ccc3c(N)c2c1,–,–,–,–,110.0,73.0,·,–
CCOC(=O)N1CCN(C2=C(NS(=O)(=O)c3ccc(C)cc3)C(=O)c3ccccc3C2=O)CC1,–,–,–,–,–,·,·,·
O=C(N/N=C/c1ccc([N+](=O)[O-])cc1)c1cccnc1,–,–,–,–,–,–,·,·
Cc1ccccc1N1CCN(C(=S)c2ccc(-c3cccc([N+](=O)[O-])c3)o2)CC1,–,44.3,–,–,–,·,25.9,·
CCN1CCN(C(=S)c2ccc(O)cc2)CC1,–,88.1,–,–,–,–,49.2,·
Nc1cc2nn(-c3ccccc3)nc2cc1Cl,–,–,–,–,–,98.4,·,–
O=C(Nc1cc(F)ccc1F)N1CC(=O)N2[C@H](CO)[C@@H](c3ccc(-c4ccc(F)cc4)cc3)[C@H]2C1,·,·,·,·,·,–,·,·
C=C(C)COc1ccc2c(CC)cc(=O)oc2c1,–,118.0,–,–,–,–,–,·
O=C(CCNS(=O)(=O)c1ccc(Br)s1)NCc1ccccc1,–,–,–,–,–,–,·,·
Nc1ccc2c(O)cc(S(=O)(=O)O)cc2c1,67.3,37.5,–,93.1,–,76.8,67.9,·
Cc1ccccc1C1c2[nH]c3ccccc3c2C[C@H]2C(=O)N(C3CCN(Cc4ccccc4)CC3)CC(=O)N12 (stereo not given in full),·,–,–,–,–,–,·,·
CC1C/C(=N\NC(N)=S)c2cc(Cl)ccc2S1 (stereo not given),–,–,–,–,–,–,·,·
O=S(=O)(O)c1cc(O)c2cc(Nc3ccccc3)ccc2c1,88.1,71.9,83.3,98.5,77.2,79.7,100.1,–
COc1ccc(NC(=S)NCCCN2CCCC2=O)c(OC)c1,–,46.1,–,–,–,–,–,·
Cc1csc2ncc(C(=O)NCc3ccccn3)c(=O)n12,–,98.3,–,–,–,–,–,·
O=c1oc2ccccc2c2oc3cc(O)c(O)cc3c12,–,–,–,–,–,43.7,·,–
